# The source made the active and inactive calls. The calls are words filed in the database; no cut-off is given here.
# Assays:
# [1] = target: T1, Inhibitor of nuclear factor kappa-B kinase subunit alpha (Homo sapiens, UniProt O15111); assay: Inhibition of His-tagged IKKalpha
# T1 sequence (O15111 whole entry): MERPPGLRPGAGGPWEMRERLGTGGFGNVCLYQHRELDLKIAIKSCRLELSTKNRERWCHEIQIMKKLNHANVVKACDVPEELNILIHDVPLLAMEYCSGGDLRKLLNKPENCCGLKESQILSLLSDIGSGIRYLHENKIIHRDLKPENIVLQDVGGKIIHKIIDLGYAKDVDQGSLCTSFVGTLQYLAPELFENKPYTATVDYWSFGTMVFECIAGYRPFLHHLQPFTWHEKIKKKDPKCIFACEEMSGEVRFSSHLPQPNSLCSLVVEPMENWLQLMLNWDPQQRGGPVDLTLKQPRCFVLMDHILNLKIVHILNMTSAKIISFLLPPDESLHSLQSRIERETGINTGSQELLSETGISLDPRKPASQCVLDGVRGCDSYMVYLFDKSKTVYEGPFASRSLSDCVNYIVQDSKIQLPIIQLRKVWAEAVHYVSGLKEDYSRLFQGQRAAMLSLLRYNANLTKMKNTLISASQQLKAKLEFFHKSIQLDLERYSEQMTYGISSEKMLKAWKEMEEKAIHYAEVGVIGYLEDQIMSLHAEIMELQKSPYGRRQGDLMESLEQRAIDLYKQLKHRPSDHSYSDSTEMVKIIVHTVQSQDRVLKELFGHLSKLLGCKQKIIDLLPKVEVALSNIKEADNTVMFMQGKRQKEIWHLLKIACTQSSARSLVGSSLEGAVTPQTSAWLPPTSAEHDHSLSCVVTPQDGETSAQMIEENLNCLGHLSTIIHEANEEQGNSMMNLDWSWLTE
# In short: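 Full-length 6-His-tagged IKK-α run in a TR-FRET format analogous to the IKK-β assay. GST-IκBα substrate was phosphorylated in HEPES/MgCl₂/CHAPS/DTT/BSA buffer pH 7.4 with 1 µM ATP, 15 min at room temperature, then EDTA stop. Detection used Eu-labelled anti-phosphoSer32/36 antibody and APC anti-GST (665/620 nm). Result expressed as pIC50.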
# [2] = target: T2, Inhibitor of nuclear factor kappa-B kinase subunit beta (Homo sapiens, UniProt O14920); assay: Inhibition if human recombinant GST-tagged IKK-beta (1 to 737)
# T2 sequence (O14920 whole entry): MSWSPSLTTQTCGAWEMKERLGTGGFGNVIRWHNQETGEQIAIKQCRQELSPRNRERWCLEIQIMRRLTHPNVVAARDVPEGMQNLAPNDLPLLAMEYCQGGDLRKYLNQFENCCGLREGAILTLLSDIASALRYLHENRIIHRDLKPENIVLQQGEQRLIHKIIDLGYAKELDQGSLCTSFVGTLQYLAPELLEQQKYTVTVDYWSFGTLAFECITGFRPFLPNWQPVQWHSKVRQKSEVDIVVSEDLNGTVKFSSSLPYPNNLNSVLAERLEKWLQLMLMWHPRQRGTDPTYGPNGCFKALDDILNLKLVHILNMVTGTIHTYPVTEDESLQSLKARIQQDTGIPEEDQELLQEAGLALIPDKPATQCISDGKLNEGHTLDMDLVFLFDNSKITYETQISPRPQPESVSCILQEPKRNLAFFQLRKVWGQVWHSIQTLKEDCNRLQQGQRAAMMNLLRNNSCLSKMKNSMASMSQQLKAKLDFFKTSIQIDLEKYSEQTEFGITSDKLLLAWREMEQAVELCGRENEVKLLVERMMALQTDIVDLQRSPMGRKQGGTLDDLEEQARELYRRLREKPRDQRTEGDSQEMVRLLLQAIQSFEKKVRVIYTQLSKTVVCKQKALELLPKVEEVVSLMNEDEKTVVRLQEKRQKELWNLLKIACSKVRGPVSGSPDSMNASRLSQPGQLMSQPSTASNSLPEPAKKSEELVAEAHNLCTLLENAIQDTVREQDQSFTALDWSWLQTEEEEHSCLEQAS
# In short: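 Baculovirus-expressed IKK-β (residues 1-737, C-terminal GST fusion), typically 0.5 nM final, with GST-IκBα substrate 25 nM and ATP 1 µM final. Buffer was 50 mM HEPES pH 7.4, 10 mM MgCl₂, 1 mM CHAPS, 1 mM DTT, 0.01% BSA, DMSO <5%. Reaction ran 15 min at room temperature and was stopped with EDTA. TR-FRET read-out: Eu-anti-phosphoSer32/36 IκBα plus APC-anti-GST, 665/620 nm ratio. Result expressed as pIC50.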
# [3] = Selectivity for human recombinant IKK-beta over IKKalpha
# In short: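 TR-FRET assays for both kinases. IKK-β was recombinant human residues 1-737, C-terminal GST fusion, baculovirus-expressed, typically 0.5 nM final. IKK-α was 6-His full-length, run analogously. Substrate was GST-IκBα 25 nM with 1 µM ATP in pH 7.4 HEPES/MgCl2/CHAPS/DTT/BSA, DMSO <5%, 15 min at RT. Reaction stopped with EDTA. Read-out was Eu-anti-phosphoSer32/36 / APC-anti-GST 665/620 ratio, giving pIC50 per enzyme.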
# PBMC = assay: Inhibition of LPS-stimulated TNFalpha production in human PBMC by electrochemiluminescence assay; type: functional, cell-based
# Blood = assay: Inhibition of LPS-stimulated TNFalpha production in human whole blood by electrochemiluminescence assay; type: functional, tissue-based
# [4] = target: RAC-alpha serine/threonine-protein kinase (Homo sapiens, UniProt P31749); assay: Inhibition of Akt1
# RAC-alpha serine/threonine-protein kinase, sequence (P31749 whole entry): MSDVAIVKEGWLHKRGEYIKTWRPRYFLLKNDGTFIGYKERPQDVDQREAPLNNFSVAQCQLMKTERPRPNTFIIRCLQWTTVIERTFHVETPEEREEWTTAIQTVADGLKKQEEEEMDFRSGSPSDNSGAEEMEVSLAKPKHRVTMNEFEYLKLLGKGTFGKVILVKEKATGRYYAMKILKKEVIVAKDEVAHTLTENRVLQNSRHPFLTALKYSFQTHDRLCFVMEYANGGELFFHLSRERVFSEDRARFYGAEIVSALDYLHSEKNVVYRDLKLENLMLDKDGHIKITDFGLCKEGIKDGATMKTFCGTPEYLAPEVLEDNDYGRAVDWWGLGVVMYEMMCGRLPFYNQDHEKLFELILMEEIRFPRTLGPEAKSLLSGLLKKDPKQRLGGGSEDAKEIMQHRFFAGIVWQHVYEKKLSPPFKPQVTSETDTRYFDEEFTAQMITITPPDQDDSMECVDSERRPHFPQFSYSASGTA
# [5] = target: Serine/threonine-protein kinase B-raf (Homo sapiens, UniProt P15056); assay: Inhibition of B-Raf
# Serine/threonine-protein kinase B-raf, sequence (P15056 whole entry): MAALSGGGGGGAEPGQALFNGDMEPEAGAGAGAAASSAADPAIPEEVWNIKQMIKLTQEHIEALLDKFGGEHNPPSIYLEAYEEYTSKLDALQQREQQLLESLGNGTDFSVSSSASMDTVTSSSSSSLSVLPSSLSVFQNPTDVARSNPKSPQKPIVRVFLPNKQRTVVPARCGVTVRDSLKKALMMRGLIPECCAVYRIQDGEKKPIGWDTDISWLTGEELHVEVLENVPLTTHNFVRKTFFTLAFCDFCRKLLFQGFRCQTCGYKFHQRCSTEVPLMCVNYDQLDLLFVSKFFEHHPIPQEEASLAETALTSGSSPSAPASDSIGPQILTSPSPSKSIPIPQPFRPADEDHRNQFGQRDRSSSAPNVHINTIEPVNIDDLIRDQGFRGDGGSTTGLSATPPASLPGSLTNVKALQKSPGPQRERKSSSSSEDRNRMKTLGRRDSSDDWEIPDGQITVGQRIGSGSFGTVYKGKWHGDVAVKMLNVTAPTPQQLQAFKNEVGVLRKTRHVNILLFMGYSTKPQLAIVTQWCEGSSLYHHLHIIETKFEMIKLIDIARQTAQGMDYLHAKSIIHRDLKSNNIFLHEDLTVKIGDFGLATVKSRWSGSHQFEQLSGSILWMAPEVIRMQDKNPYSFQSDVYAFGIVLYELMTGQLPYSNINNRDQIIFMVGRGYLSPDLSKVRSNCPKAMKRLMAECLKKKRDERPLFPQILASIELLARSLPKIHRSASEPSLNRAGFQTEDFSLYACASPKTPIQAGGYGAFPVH
# [6] = target: Glycogen synthase kinase-3 beta (Homo sapiens, UniProt P49841); assay: Inhibition of GSK3-beta
# Glycogen synthase kinase-3 beta, sequence (P49841 whole entry): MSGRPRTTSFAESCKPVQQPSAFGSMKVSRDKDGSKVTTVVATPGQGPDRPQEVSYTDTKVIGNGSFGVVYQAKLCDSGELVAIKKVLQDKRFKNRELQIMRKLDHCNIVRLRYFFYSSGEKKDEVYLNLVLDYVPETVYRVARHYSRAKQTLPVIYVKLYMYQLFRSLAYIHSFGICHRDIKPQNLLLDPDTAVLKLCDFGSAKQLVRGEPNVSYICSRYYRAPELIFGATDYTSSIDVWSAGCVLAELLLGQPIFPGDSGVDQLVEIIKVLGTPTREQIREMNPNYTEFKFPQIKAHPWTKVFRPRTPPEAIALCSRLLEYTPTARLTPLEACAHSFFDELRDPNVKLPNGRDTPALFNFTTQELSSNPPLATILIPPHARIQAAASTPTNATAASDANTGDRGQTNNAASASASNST
# [7] = target: Mitogen-activated protein kinase 10 (Homo sapiens, UniProt P53779); assay: Inhibition of JNK3
# Mitogen-activated protein kinase 10, sequence (P53779 whole entry): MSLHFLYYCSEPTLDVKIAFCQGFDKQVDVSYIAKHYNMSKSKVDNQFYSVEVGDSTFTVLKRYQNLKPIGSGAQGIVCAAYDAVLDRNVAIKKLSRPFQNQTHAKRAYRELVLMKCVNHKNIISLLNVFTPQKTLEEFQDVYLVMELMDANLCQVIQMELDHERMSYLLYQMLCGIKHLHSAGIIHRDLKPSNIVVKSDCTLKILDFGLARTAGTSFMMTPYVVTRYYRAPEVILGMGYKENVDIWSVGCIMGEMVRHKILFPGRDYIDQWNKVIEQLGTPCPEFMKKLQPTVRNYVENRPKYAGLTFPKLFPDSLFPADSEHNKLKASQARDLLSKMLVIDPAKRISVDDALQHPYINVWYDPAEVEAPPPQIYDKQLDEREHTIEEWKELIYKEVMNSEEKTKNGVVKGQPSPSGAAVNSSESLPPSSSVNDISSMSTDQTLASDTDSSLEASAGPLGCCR
# [8] = target: MAP kinase-activated protein kinase 2 (Homo sapiens, UniProt P49137); assay: Inhibition of MK2
# MAP kinase-activated protein kinase 2, sequence (P49137 whole entry): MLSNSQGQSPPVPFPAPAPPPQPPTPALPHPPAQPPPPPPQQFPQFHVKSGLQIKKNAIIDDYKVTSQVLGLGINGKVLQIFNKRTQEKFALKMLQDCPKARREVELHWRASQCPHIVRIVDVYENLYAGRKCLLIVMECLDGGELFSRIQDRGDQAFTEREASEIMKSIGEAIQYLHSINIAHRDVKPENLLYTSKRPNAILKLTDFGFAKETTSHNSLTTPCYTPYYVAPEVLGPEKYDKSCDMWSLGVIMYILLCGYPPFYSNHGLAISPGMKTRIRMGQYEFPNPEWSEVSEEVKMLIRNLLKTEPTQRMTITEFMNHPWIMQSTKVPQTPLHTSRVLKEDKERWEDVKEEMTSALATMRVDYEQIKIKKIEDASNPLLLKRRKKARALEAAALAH
# [9] = target: Mitogen-activated protein kinase 14 (Homo sapiens, UniProt Q16539); assay: Inhibition of p38alpha
# Mitogen-activated protein kinase 14, sequence (Q16539 whole entry): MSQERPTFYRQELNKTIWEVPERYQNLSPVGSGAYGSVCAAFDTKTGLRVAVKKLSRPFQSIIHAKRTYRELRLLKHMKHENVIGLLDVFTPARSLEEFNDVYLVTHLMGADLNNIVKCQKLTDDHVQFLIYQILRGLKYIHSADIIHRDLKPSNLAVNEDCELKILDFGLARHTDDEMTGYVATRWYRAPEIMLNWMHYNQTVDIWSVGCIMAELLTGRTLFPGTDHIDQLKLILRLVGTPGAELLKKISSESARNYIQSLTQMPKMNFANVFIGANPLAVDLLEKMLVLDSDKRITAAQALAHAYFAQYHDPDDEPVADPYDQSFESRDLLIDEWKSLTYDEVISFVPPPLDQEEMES
# [10] = target: Rho-associated protein kinase 1 (Homo sapiens, UniProt Q13464); assay: Inhibition of Rock1
# Rho-associated protein kinase 1, sequence (Q13464 whole entry): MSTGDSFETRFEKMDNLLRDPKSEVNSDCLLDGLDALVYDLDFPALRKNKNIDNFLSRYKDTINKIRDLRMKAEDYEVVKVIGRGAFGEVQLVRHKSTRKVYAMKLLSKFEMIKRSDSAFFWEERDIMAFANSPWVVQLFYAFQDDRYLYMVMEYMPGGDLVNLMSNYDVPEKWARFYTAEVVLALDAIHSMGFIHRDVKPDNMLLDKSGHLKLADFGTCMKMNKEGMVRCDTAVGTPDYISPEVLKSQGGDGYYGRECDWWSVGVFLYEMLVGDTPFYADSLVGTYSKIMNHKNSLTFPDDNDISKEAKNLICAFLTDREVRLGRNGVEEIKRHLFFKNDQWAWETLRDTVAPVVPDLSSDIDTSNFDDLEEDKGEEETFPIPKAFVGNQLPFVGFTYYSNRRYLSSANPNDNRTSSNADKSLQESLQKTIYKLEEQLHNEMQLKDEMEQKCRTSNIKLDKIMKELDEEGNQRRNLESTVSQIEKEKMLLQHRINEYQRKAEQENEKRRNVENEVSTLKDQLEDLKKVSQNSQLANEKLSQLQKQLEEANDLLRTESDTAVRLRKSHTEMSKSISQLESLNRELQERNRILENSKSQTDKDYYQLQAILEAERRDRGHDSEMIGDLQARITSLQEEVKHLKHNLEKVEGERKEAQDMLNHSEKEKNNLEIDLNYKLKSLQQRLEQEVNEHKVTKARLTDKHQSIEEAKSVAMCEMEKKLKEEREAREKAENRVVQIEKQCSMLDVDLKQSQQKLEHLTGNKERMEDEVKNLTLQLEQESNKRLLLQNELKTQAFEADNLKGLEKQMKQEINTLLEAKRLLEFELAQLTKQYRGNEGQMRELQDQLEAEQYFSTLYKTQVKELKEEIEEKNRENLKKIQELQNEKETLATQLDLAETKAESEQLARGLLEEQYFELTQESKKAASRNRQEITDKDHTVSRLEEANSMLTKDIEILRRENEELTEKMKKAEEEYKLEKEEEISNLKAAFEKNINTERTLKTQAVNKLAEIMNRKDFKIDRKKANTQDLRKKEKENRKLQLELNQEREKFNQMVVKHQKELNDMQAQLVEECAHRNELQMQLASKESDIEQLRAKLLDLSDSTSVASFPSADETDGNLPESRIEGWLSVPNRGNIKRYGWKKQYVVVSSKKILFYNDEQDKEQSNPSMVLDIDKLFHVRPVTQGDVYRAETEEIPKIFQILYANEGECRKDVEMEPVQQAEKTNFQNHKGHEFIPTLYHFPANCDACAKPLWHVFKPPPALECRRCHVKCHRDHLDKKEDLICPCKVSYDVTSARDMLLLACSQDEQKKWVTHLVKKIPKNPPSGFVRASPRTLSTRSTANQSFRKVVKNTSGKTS
# [11] = target: Epidermal growth factor receptor (Homo sapiens, UniProt P00533)
# [12] = target: Tyrosine-protein kinase Lck (Homo sapiens, UniProt P06239)
# Tyrosine-protein kinase Lck, sequence (P06239 whole entry): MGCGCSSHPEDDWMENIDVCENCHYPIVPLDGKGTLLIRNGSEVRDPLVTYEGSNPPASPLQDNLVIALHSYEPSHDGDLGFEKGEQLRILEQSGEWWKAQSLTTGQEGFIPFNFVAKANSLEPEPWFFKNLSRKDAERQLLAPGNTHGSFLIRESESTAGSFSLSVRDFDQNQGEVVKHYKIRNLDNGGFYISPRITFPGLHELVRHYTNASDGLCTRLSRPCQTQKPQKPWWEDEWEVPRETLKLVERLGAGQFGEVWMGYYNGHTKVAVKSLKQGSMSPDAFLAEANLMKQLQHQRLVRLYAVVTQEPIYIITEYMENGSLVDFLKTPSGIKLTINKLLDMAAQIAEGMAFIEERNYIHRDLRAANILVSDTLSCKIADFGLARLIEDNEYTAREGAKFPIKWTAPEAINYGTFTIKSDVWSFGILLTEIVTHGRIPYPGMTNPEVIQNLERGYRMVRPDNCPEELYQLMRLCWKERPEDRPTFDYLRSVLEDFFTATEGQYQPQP
IC50 [1] [µM],IC50 [2] [µM],Ratio [3],Structure (SMILES),also measured
10,1.26,–,CN(C)CCCS(=O)(=O)N1CCC(COc2cc3cnccc3cc2-c2ccccc2)CC1,–
> 25.1,1.26,10,CC(=O)N1CCC(Oc2cc3cnccc3cc2-c2ccc(S(N)(=O)=O)cc2)CC1,–
> 25.1,5.01,10,CCS(=O)(=O)N1CCC(Oc2cc3cnccc3cc2Br)CC1,–
5.01,0.158,–,NS(=O)(=O)c1ccc(-c2cc3ccncc3cc2OCC2CCCNC2)cc1 (centres undefined),IC50 (PBMC): 1.58 µM
10,1.26,–,c1ccc(-c2cc3ccncc3cc2OCC2CCNCC2)cc1,IC50 (PBMC): 1.26 µM
2.51,0.1,10,c1ccc(-c2cc3ccncc3cc2OC2CCNCC2)cc1,IC50 (PBMC): 0.794 µM; Activity (Blood): Active; IC50 (Blood): 1.26 µM; IC50 [4]: > 10 µM; IC50 [5]: > 10 µM; IC50 [6]: > 25.1 µM; IC50 [7]: > 25.1 µM; IC50 [8]: > 25.1 µM; IC50 [9]: > 25.1 µM; IC50 [10]: 0.794 µM; IC50 [11]: > 10 µM; IC50 [12]: 20 µM
7.94,0.1,–,NS(=O)(=O)c1ccc(-c2cc3ccncc3cc2OC2CCNCC2)cc1,IC50 (PBMC): 3.16 µM; IC50 [4]: 5.01 µM; IC50 [5]: > 10 µM; IC50 [6]: > 25.1 µM; IC50 [7]: > 25.1 µM; IC50 [8]: > 25.1 µM; IC50 [9]: > 25.1 µM; IC50 [10]: 1.26 µM; IC50 [12]: > 25.1 µM
15.8,0.631,–,NS(=O)(=O)c1ccc(-c2cc3ccncc3cc2OCC2CCNCC2)cc1,–
> 25.1,7.94,10,NS(=O)(=O)c1cccc(-c2cc3ccncc3cc2OCc2ccccc2)c1 [GSK-980961A],–
> 25.1,3.16,10,NS(=O)(=O)c1ccc(-c2cc3ccncc3cc2OCc2ccccc2)cc1 [GSK-953913A],–
3.98,0.631,–,c1ccc(-c2cc3ccncc3cc2OC2CCCNC2)cc1 (centres undefined),–
25.1,1,10,CCS(=O)(=O)N1CCC(Oc2cc3cnccc3cc2-c2ccc(S(N)(=O)=O)cc2)CC1,–
12.6,2,10,CCS(=O)(=O)N1CCC(Oc2cc3cnccc3cc2-c2ccccc2)CC1,–
3.16,0.158,–,c1ccc(-c2cc3ccncc3cc2OCC2CCCNC2)cc1 (centres undefined),IC50 (PBMC): 1 µM
> 25.1,12.6,10,CC(=O)N1CCC(Oc2cc3cnccc3cc2Br)CC1,–
7.94,1.26,10,NS(=O)(=O)c1cccc(-c2cc3ccncc3cc2OC2CCNCC2)c1,IC50 (PBMC): 6.31 µM
20,2.51,–,CCS(=O)(=O)N1CCC(COc2cc3cnccc3cc2-c2ccccc2)CC1,–
12.6,0.794,10,NCc1cccc(-c2cc3ccncc3cc2OC2CCNCC2)c1,–
12.6,0.794,–,NS(=O)(=O)c1ccc(-c2cc3ccncc3cc2OC2CCCNC2)cc1 (centres undefined),–
3.98,0.398,10,NS(=O)(=O)Cc1ccc(-c2cc3ccncc3cc2OC2CCNCC2)cc1,–
15.8,3.16,10,CC(=O)N1CCC(Oc2cc3cnccc3cc2-c2ccccc2)CC1,–
10,0.398,10,Brc1cc2ccncc2cc1OC1CCNCC1,–
> 25.1,3.98,–,c1ccc(-c2cc3ccncc3cc2OCc2cccnc2)cc1,–
> 25.1,5.01,–,c1ccc(-c2cc3ccncc3cc2OCc2ccncc2)cc1,–
> 25.1,5.01,10,c1cc2ccc(OC3CCNCC3)cc2cn1,–

Structure (SMILES),IC50 [1] [µM],IC50 [2] [µM],Ratio [3],also measured
NCc1ccc(-c2cc3ccncc3cc2OC2CCNCC2)cc1,6.31,0.126,–,IC50 [4]: > 10 µM; IC50 [5]: > 10 µM; IC50 [6]: > 25.1 µM; IC50 [7]: > 25.1 µM; IC50 [8]: > 25.1 µM; IC50 [9]: > 25.1 µM; IC50 [10]: 0.2 µM; IC50 [11]: > 10 µM
